In the library only some 2.3% were active in any assay of this set; here they are far more common.
F508del corr – F508del CFTR correction, initial screen, CFBE line, single point; CFBE cells, YFP halide quenching; stimulated with forskolin plus potentiator P3; % fluorescence drop versus neutral controls; activity (quench increase), % at 7.58 µM; 350,000 compounds, 0.36% hits; AID 720511, 2013;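 active = mean added fluorescence quench of at least 8% versus neutral control, with both replicates also reaching 8%; inconclusive = only one of the mean or replicate conditions met; inactive = mean below 8% and not both replicates reaching 8%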;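 also: cells transiently co-express mutant CFTR-F508del with the halide-sensitive YFP; corrector assay measuring rescue of mutant channel to the surface after 24 h compound exposure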
PGC1a acetyl inh – inhibitors of PGC1a acetylation signal, primary screen, cell-based, U2OS, AlphaScreen, inhibitor mode; AlphaScreen anti-acetyl-lysine; with virally co-expressed GCN5 acetyltransferase; inhibition, % at 15.6 µM; 350,000 compounds, 0.17% hits; AID 651687, 2012;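 active = every replicate shows inhibition of at least 40%; inconclusive = mean inhibition at least 40% but some replicate below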;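 also: 0% = neutral control wells and 100% = positive control wells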
EWS-Fli block – EWS/Fli-driven NR0B1 reporter inhibitors, primary screen, A673 cells, NR0B1 luciferase, luminescence, MLPCN library. viability-normalised. inhibition, % at 12.6 µM. 350,000 compounds, 0.67% hits. AID 651661, 2012;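 active = mean inhibition of at least 50% after viability correction, with every replicate also passing that limit; inconclusive = mean reaches 50% but only one of two replicates passes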;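 also: firefly luciferase signal divided by Alamar Blue viability fluorescence both relative to DMSO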
Env fusion inh – inhibitors of HIV-1 Env-driven cell-cell fusion, primary screen, HeLa-JRFL effector, CEM21 target cells, luciferase; 360,000 compounds, 1.1% hits; AID 651610, 2012; inhibition, % at 12.3 µM;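 active = mean replicate inhibition score of at least 50 and every replicate individually at or above 50; inconclusive = only one of the two criteria met; inactive = mean below 50 and not all replicates reaching 50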;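 also: 0% = plate neutral controls and 100% = maraviroc near 300 nM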
PAX8 reporter – inhibitors of PAX8-driven TPO luciferase reporter, primary screen, RMG-I cells, single concentration; SteadyGlo, 24 h; inhibition, % at 12.6 µM; 360,000 compounds, 1.2% hits; AID 652154, 2013;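 active = mean replicate inhibition at least 60% with every replicate also reaching 60%; inconclusive = only one of the two criteria is met; inactive = mean below 60% and not all replicates reaching 60%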;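 also: luciferase light reporting Pax8 driven TPO promoter activity; plate controls were median of neutral control wells for no effect and mitoxantrone controls for full effect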
FN deposit inh – inhibitors of fibronectin matrix deposition, primary screen, AH1F cells, Alexa488-fibronectin fluorescence, plate reader; inhibition, % at 12.6 µM; 350,000 compounds, 0.086% hits; AH1F fibroblasts, overnight;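 active = mean inhibition across replicates of 30% or more, regardless of how many single replicates reach that level; inconclusive = mean under 30% yet at least half of replicates reach 30%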;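 also: positive control wells lacked labelled fibronectin entirely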
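Assay system: AH1F fibroblasts assembling fluorescent fibronectin matrix; Amount: 10000 AH1F cells per well; Buffer or medium: DMEM, 2% serum; Probe or stimulus: Alexa488-fibronectin, 24 nM final in well; Doses: single compound dose, delivered by pin transfer; Incubation: 1 h adhesion, overnight exposure; Measured by: fluorescence 485/525 nm; Read-out: fibronectin deposition inhibition.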
Numbers without * were called inactive; ? = inconclusive; nt = no result shown; [ ] = another dose, or the depositor's remark.

SMILES	F508del corr	PGC1a acetyl inh	EWS-Fli block	Env fusion inh	PAX8 reporter	FN deposit inh
CO[C@H]1CN(C)C(=O)c2cc(NC(=O)c3cnccn3)ccc2OC[C@H](C)N(CC2CC2)C[C@H]1C	2	-1	13	nt	nt	-3
COc1ccc(S(=O)(=O)Nc2ccc3c(c2)C(=O)N([C@H](C)CO)C[C@@H](C)[C@H](CN(C)S(=O)(=O)c2ccc(Cl)cc2)OCCCC[C@H](C)O3)cc1	-4	5	17	17[16.7 µM]	83*	3
CCCCN1/C(=C/c2ccc3ccccc3[n+]2CC)Sc2ccccc21	nt	-4	nt	nt	nt	nt
O=C(c1ccncc1)N1CC2(C1)[C@@H](c1ccccc1)[C@@H](CO)N2C(=O)CC1CC1	-2	0	13	nt	-11	nt
CN(C)CC#Cc1ccc([C@@H]2[C@H]3CN(C(=O)Cc4cccnc4)CC(=O)N3[C@H]2CO)cc1	-3	3	-3	nt	3	nt
Cc1cccc(-c2ccc([C@@H]3[C@@H](CO)N4CCCCN(S(=O)(=O)c5cccs5)C[C@@H]34)cc2)c1	-2	-20	4	nt	7	nt
COc1ccc2c3c(cccc13)C(=O)CC2	12*	nt	10	11	-5	-10
O=C(Nc1ccc(S(=O)(=O)N2CCOCC2)cc1)c1cc(-c2cc(Cl)ccc2O)n[nH]1	1	-18	59*	-20	76*	12
Oc1ccc(C[C@H]2CNC(=S)N2C[C@H]2CCCN2C[C@H](Cc2ccccc2)N2C[C@H](Cc3ccccc3)N(CC3CCCCC3)C2=S)cc1	-1	nt	14	82*	39	1
CC1CCN(c2ccc(-c3cccc(NC(=O)C(F)(F)F)c3)nn2)CC1	-1	nt	nt	80*	94*	6
CC(=O)N(C)C[C@@H]1Oc2cc(C#Cc3ccccc3F)ccc2S(=O)(=O)N([C@H](C)CO)C[C@@H]1C	2	7	-4	10[16.7 µM]	nt	-4
C#C[C@]1(O)CC[C@H]2[C@@H]3CCc4cc(OC)ccc4[C@H]3CC[C@@]21C	8.4*	nt	-9	4	-32	5
O=C(NCCOc1ccc(F)cc1)c1ccccc1SCc1ccccc1	nt	11	11	28	35	-8
C[C@H]1CN([C@@H](C)CO)C(=O)c2cc(NC(=O)Nc3ccccc3)ccc2O[C@@H]1CN(C)C(=O)Nc1ccc(C(F)(F)F)cc1	-1	-2	16	-1[16.7 µM]	nt	nt
COc1ccc(CN(C)C[C@H]2OCCCC[C@@H](C)Oc3ccc(NC(=O)Nc4cccc5ccccc45)cc3C(=O)N([C@@H](C)CO)C[C@@H]2C)cc1	-3	11	80*	-63[16.7 µM]	32	nt
O=C(CN1CCOCC1)N[C@H]1CC[C@@H](CCn2cc(C3CCCC3)nn2)O[C@H]1CO	2	4	nt	nt	-14	-14
O=C(Nc1ccc(C(F)(F)F)cc1)N1[C@@H]2CNC[C@H]1C2c1ccc(-c2ccc(F)cc2)cc1 (stereo partly specified)	-2	10	-11	nt	-5	-3
O=C(CSCc1nc2ccccc2[nH]1)Nc1ccc2ccccc2c1	nt	10	nt	71*	nt	-12
C[C@H](CO)N1C[C@H](C)[C@@H](CN(C)S(=O)(=O)c2ccc(Cl)cc2)OCCCC[C@H](C)Oc2ccc(NS(=O)(=O)c3ccc(F)cc3)cc2C1=O	1	2	-1	-2[16.7 µM]	84*	2
CCc1cnc(N2[C@H](C#N)[C@H](c3ccc(C#Cc4ccccc4F)cc3)[C@@H]2CO)s1	0	-15	-22	10[16.7 µM]	-8	11
COc1ccc(CCNc2nnc(Sc3nnnn3-c3ccccc3)s2)cc1OC	nt	-25	nt	-222	94*	-10
Cc1ccc(NC(=O)c2c([N+](=O)[O-])c(C(C)(C)C)nn2C)c(C)c1	-2	nt	-6	nt	128*	9
NC(=O)C1CCN(C(=O)c2cc3ccccc3cc2O)CC1	-2	nt	7	63*	9	-6
O=[N+]([O-])c1ccc2c(c1)CO[C@@]21O[C@H](CCO)C[C@H](O)[C@H]1O	-3	-8	1	60*	-25	-5
Clc1ccc(CSc2nnc(-c3ccc4c(c3)OCO4)o2)cc1	nt	-4	nt	nt	nt	nt
CC1(C)C(=O)C2(CCCCC2)C(=O)OC1c1cccn1-c1ccc([N+](=O)[O-])cc1 (stereo unspecified)	nt	nt	0	72*	-8	nt
COc1ccc2c3c([nH]c2c1)[C@@H](CO)N(CC1CC1)CC31CCN(C(=O)NC2CCCC2)CC1	4	12	9	nt	nt	nt
CC(c1ccco1)N(C(=O)C12CC3(C)CC(C)(CC(C)(C3)C1)C2)c1ccccn1 (stereo unspecified)	nt	7	nt	76*	nt	-10

Screening results as filed in PubChem.
